The source of these data is ChEMBL document CHEMBL2169809, “Identification of high-affinity P2Y₁₂ antagonists based on a phenylpyrazole glutamic acid piperazine backbone” (J Med Chem, 2012).

P2Y purinoceptor 12, sequence (Q9H244 whole entry): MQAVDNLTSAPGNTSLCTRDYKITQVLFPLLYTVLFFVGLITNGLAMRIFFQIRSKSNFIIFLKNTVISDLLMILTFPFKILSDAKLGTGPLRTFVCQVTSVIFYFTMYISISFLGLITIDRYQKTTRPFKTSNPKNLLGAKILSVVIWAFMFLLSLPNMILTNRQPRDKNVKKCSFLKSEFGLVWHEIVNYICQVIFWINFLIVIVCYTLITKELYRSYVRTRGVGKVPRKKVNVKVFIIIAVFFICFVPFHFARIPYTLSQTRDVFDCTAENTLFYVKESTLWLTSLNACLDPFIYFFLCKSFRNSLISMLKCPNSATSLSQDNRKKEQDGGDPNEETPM

One test concerns Canis familiaris. As to the kind of experiment: Antiplatelet aggregatory activity in dog assessed as inhibition of ADP-induced platelet aggregation at 10 mg/kg after 24 hrs. Format: functional. Conditions: Canis lupus familiaris. An outline of the steps:
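Ex vivo dog model: compound given orally at 10 mg/kg. Whole-blood platelet aggregation was measured by impedance 24 h after dosing, with ADP as agonist. Inhibition was calculated from mean area under the curve.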
A word on the inhibition in vivo: it is how much of the control response was suppressed. In the case of `CCCCOC(=O)N1CCN(C(=O)CNC(=O)c2cc(OCC(=O)N3CCC[C@H]3C(=O)NC3CCC3)n(-c3ccccc3)n2)CC1`, the inhibition in vivo at 10 mg/kg was found to be 73%.

For a further test, the target named is P2Y purinoceptor 1 (Homo sapiens, UniProt P47900). Put plainly: Displacement of [33P]2-MeS-ADP from human recombinant P2Y1 receptor expressed in CHO cell membranes by scintillation counting method.
P2Y purinoceptor 1, sequence (P47900 whole entry): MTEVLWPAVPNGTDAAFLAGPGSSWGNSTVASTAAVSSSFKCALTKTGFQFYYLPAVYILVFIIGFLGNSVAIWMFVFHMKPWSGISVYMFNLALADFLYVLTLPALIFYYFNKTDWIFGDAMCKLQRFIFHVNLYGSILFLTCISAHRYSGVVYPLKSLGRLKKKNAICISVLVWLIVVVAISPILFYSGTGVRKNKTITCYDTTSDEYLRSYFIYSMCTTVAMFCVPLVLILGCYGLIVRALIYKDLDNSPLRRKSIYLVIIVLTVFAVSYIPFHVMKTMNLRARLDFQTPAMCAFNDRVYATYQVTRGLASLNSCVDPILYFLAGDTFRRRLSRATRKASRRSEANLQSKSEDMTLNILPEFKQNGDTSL
Details: not given
Broadly, the Ki is a measure of affinity in units of concentration, obtained from inhibition or displacement. Regarding `CCCCOC(=O)N1CCN(C(=O)CNC(=O)c2cc(OCC(=O)N3CCC[C@H]3C(=O)NC3CCC3)n(-c3ccccc3)n2)CC1`, the Ki is greater than 20000 nM.
Still for that read-out and setting: as for `CCOC(=O)N1CCN(C(=O)[C@H](CCC(=O)O)NC(=O)c2cc(OCC(=O)N3CCC[C@H]3C(=O)NC3CCC3)n(-c3ccccc3)n2)CC1`, the figure is greater than 20000 nM; as for `CCOC(=O)N1CCN(C(=O)[C@H](CCC(=O)O)NC(=O)c2cc(OC3(C(=O)OCC)CCC3)n(-c3ccccc3)n2)CC1`, greater than 20000 nM.

The next test concerns Platelet. As to the kind of experiment: Inhibition of ADP-stimulated platelet aggregation in human isolated platelets by light transmission aggregometry based Born method. The test is classed as functional, cell-based.
Details: not given
The essentials:
(§1)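 Platelets were pelleted from PRP (430g, 20 min, room temperature) and resuspended in modified Tyrode's buffer (145 mM NaCl, 5 mM KCl, 5.5 mM glucose, 15 mM Hepes, pH 7.4). CaCl2 (0.5 mM final) was added for 2 min at 37 °C, then fibrinogen (1 mg/mL final), then antagonist. Agonist was ADP, collagen or thrombin (0.1 U/mL final). Born aggregometry with stirring; % inhibition from AUC; IC50 from at least triplicate runs.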
In general, IC50 refers to the midpoint of a concentration-inhibition curve. On to `CCOC(=O)N1CCN(C(=O)CNC(=O)c2cc(OCC(=O)N3CCC[C@H]3C(=O)NC3CCC3)n(-c3ccccc3)n2)CC1`, for which the 50% inhibitory concentration (IC50) was 99 nM.
On the same count and under the same terms, as for `CCCCOC(=O)N1CCN(C(=O)CNC(=O)c2cc(OCC(=O)N3CCC[C@H]3C(=O)NC3CCC3)n(-c3ccccc3)n2)CC1`, the figure is 22 nM; as for `CCOC(=O)N1CCN(C(=O)[C@H](CCC(=O)O)NC(=O)c2cc(OCC(=O)N3CCC[C@H]3C(=O)NC3CCC3)n(-c3ccccc3)n2)CC1`, 7 nM.
The same measure, in the same setting: for `CCOC(=O)N1CCN(C(=O)[C@H](CCC(=O)O)NC(=O)c2cc(OC3(C(=O)OCC)CCC3)n(-c3ccccc3)n2)CC1` the value was 701 nM.

The next test concerns Platelet. Put plainly: Inhibition of collagen-stimulated platelet aggregation in human isolated platelets by light transmission aggregometry based Born method. Format: functional, cell-based.
Details: not given
The essentials:
as §1
On to `CCOC(=O)N1CCN(C(=O)CNC(=O)c2cc(OCC(=O)N3CCC[C@H]3C(=O)NC3CCC3)n(-c3ccccc3)n2)CC1`, for which the IC50 is greater than 2000 nM.
On the same count and under the same terms, as for `CCCCOC(=O)N1CCN(C(=O)CNC(=O)c2cc(OCC(=O)N3CCC[C@H]3C(=O)NC3CCC3)n(-c3ccccc3)n2)CC1`, the figure is greater than 2000 nM; as for `CCOC(=O)N1CCN(C(=O)[C@H](CCC(=O)O)NC(=O)c2cc(OCC(=O)N3CCC[C@H]3C(=O)NC3CCC3)n(-c3ccccc3)n2)CC1`, greater than 2000 nM; as for `CCOC(=O)N1CCN(C(=O)[C@H](CCC(=O)O)NC(=O)c2cc(OC3(C(=O)OCC)CCC3)n(-c3ccccc3)n2)CC1`, greater than 2000 nM.

The subject of the next test is Platelet. As to the kind of experiment: Inhibition of thrombin-stimulated platelet aggregation in human isolated platelets by light transmission aggregometry based Born method. The test is classed as functional, cell-based.
Details: not given
The essentials: as §1
Regarding `CCOC(=O)N1CCN(C(=O)CNC(=O)c2cc(OCC(=O)N3CCC[C@H]3C(=O)NC3CCC3)n(-c3ccccc3)n2)CC1`, the concentration for half-maximal inhibition (IC50) was greater than 2000 nM.
Still for that read-out and setting: as for `CCCCOC(=O)N1CCN(C(=O)CNC(=O)c2cc(OCC(=O)N3CCC[C@H]3C(=O)NC3CCC3)n(-c3ccccc3)n2)CC1`, the figure is greater than 2000 nM.
Same read-out and setting: for `CCOC(=O)N1CCN(C(=O)[C@H](CCC(=O)O)NC(=O)c2cc(OCC(=O)N3CCC[C@H]3C(=O)NC3CCC3)n(-c3ccccc3)n2)CC1` the value was greater than 2000 nM.
Same read-out and setting: for `CCOC(=O)N1CCN(C(=O)[C@H](CCC(=O)O)NC(=O)c2cc(OC3(C(=O)OCC)CCC3)n(-c3ccccc3)n2)CC1` the value was greater than 2000 nM.

A further test concerns the target P2Y purinoceptor 12 (Homo sapiens, UniProt Q9H244). As to the kind of experiment: Displacement of [33P]2-MeS-ADP from human recombinant P2Y12 receptor expressed in CHO cell membranes by scintillation counting method.
Details: not given
For the compound `CCOC(=O)N1CCN(C(=O)[C@H](CCc2nnn[nH]2)NC(=O)c2cc(OCC(=O)N3CCC[C@H]3C(=O)NC3CCC3)n(-c3ccccc3)n2)CC1`, the Ki was found to be 5 nM.
On the same count and under the same terms, as for `CCOC(=O)N1CCN(C(=O)CNC(=O)c2cc(OCC(=O)N3CCC[C@H]3C(=O)NC3CCC3)n(-c3ccccc3)n2)CC1`, the figure is 107 nM; as for `CCCCOC(=O)N1CCN(C(=O)CNC(=O)c2cc(OCC(=O)N3CCC[C@H]3C(=O)NC3CCC3)n(-c3ccccc3)n2)CC1`, 7.7 nM; as for `CCCOC(=O)N1CCN(C(=O)[C@H](CCC(=O)O)NC(=O)c2cc(OCC(=O)N3CCC[C@H]3C(=O)NC3CCC3)n(-c3ccccc3)n2)CC1`, 3.1 nM.
Still for that read-out and setting: as for `CCCCOC(=O)N1CCN(C(=O)[C@H](CCC(=O)O)NC(=O)c2cc(OCC(=O)N3CCC[C@H]3C(=O)NC3CCC3)n(-c3ccccc3)n2)CC1`, the figure is 0.8 nM; as for `CCOC(=O)N1CCN(C(=O)[C@H](CCC(=O)O)NC(=O)c2cc(OCC(=O)N3CCC[C@H]3C(=O)NCC3CCC3)n(-c3ccccc3)n2)CC1`, 19 nM; as for `CCOC(=O)N1CCN(C(=O)[C@H](CCC(=O)O)NC(=O)c2cc(OCC(=O)N3CCC[C@H]3C(=O)NC3CCC3)n(-c3ccccc3)n2)CC1`, 7.3 nM.
For the compound `CCOC(=O)N1CCN(C(=O)[C@H](CCC(=O)O)NC(=O)c2cc(OC3(C(=O)OCC)CCC3)n(-c3ccccc3)n2)CC1`, the inhibitory constant (Ki) amounted to 139 nM.

Another test has as its system Platelet. Put plainly: Inhibition of ADP-stimulated platelet aggregation in human platelet rich plasma by 96-well format based turbidimetric method. The test is classed as functional.
Details: not given
An outline of the steps:
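Citrated (ACD-A) donor blood was spun at 150g for 15 min at room temperature to give PRP. PRP was adjusted with PPP to 3 × 10^8 platelets/mL. Compound, diluted in NaCl, was preincubated with hPRP for 5 min before ADP was added.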
On to `CCOC(=O)N1CCN(C(=O)[C@H](CCc2nnn[nH]2)NC(=O)c2cc(OCC(=O)N3CCC[C@H]3C(=O)NC3CCC3)n(-c3ccccc3)n2)CC1`, for which the IC50 came out at 40 nM.
Still for that read-out and setting: as for `CCOC(=O)N1CCN(C(=O)CNC(=O)c2cc(OCC(=O)N3CCC[C@H]3C(=O)NC3CCC3)n(-c3ccccc3)n2)CC1`, the figure is 90 nM; as for `CCCCOC(=O)N1CCN(C(=O)CNC(=O)c2cc(OCC(=O)N3CCC[C@H]3C(=O)NC3CCC3)n(-c3ccccc3)n2)CC1`, 30 nM; as for `CCCOC(=O)N1CCN(C(=O)[C@H](CCC(=O)O)NC(=O)c2cc(OCC(=O)N3CCC[C@H]3C(=O)NC3CCC3)n(-c3ccccc3)n2)CC1`, 21 nM.
In turn, `CCCCOC(=O)N1CCN(C(=O)[C@H](CCC(=O)O)NC(=O)c2cc(OCC(=O)N3CCC[C@H]3C(=O)NC3CCC3)n(-c3ccccc3)n2)CC1` returned an IC50 of 19 nM.
With `CCOC(=O)N1CCN(C(=O)[C@H](CCC(=O)O)NC(=O)c2cc(OCC(=O)N3CCC[C@H]3C(=O)NCC3CCC3)n(-c3ccccc3)n2)CC1`, the IC50 was found to be 100 nM.
The same measure, in the same setting: for `CCOC(=O)N1CCN(C(=O)[C@H](CCC(=O)O)NC(=O)c2cc(OCC(=O)N3CCC[C@H]3C(=O)NC3CCC3)n(-c3ccccc3)n2)CC1` the value was 25 nM; for `CCOC(=O)N1CCN(C(=O)[C@H](CCC(=O)O)NC(=O)c2cc(OC3(C(=O)OCC)CCC3)n(-c3ccccc3)n2)CC1`, 3300 nM.

In another test the test system is Platelet. As to the kind of experiment: Inhibition of ADP-stimulated platelet aggregation in human platelet rich plasma by light transmission aggregometry based Born method.
Details: not given
The test is classed as functional, cell-based.
Consider `CCOC(=O)N1CCN(C(=O)[C@H](CCc2nnn[nH]2)NC(=O)c2cc(OCC(=O)N3CCC[C@H]3C(=O)NC3CCC3)n(-c3ccccc3)n2)CC1`, for which the IC50 amounted to 69 nM.
For the compound `CCOC(=O)N1CCN(C(=O)CNC(=O)c2cc(OCC(=O)N3CCC[C@H]3C(=O)NC3CCC3)n(-c3ccccc3)n2)CC1`, the IC50 amounted to 100 nM.
The same measure, in the same setting: for `CCCCOC(=O)N1CCN(C(=O)CNC(=O)c2cc(OCC(=O)N3CCC[C@H]3C(=O)NC3CCC3)n(-c3ccccc3)n2)CC1` the value was 46 nM; for `CCCOC(=O)N1CCN(C(=O)[C@H](CCC(=O)O)NC(=O)c2cc(OCC(=O)N3CCC[C@H]3C(=O)NC3CCC3)n(-c3ccccc3)n2)CC1`, 30 nM; for `CCCCOC(=O)N1CCN(C(=O)[C@H](CCC(=O)O)NC(=O)c2cc(OCC(=O)N3CCC[C@H]3C(=O)NC3CCC3)n(-c3ccccc3)n2)CC1`, 13 nM.
The same measure, in the same setting: as for `CCOC(=O)N1CCN(C(=O)[C@H](CCC(=O)O)NC(=O)c2cc(OCC(=O)N3CCC[C@H]3C(=O)NCC3CCC3)n(-c3ccccc3)n2)CC1`, the figure is 72 nM; as for `CCOC(=O)N1CCN(C(=O)[C@H](CCC(=O)O)NC(=O)c2cc(OCC(=O)N3CCC[C@H]3C(=O)NC3CCC3)n(-c3ccccc3)n2)CC1`, 9 nM.
On the same count and under the same terms, for `CCOC(=O)N1CCN(C(=O)[C@H](CCC(=O)O)NC(=O)c2cc(OC3(C(=O)OCC)CCC3)n(-c3ccccc3)n2)CC1` the value was 2930 nM.
